In all, about 130,000 compounds went through this assay and about 900 (0.69%) were called active. Shown is part of a subset that was picked to be rich in actives. Unmarked numbers belong to inactive results.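 The calls were made as follows: active = inhibition above a set limit, placed 3 SD over the median of all compounds (cut at about 26% in these data); inactive = the rest.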

The assay is described as follows: rescue of nicotinamide-shortened yeast lifespan – S. cerevisiae, OD615, primary screen (AID 775).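 Also: 0% = nicotinamide-treated wells and 100% = cells grown without nicotinamide.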 As to conditions: S. cerevisiae growth with nicotinamide, at 10 µM, stronger effect = higher value, deaD strain in restrictive glucose medium. Put shortly: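 Assay system: DeaD-strain S. cerevisiae. Medium: CSMM-D glucose medium, restrictive. Reagent: nicotinamide, 1.5 mM, co-present with compound. Compound: 10 µM single point, 0.25% DMSO. Schedule: culture preincubation 4 h, compound exposure 48 h, both 30 °C. Detection: absorbance at 615 nm.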
Turning to `C/C(=N\c1nc2ccccc2n1C)c1cc(Cl)ccc1O`, the inhibition of the nicotinamide effect was -13.3%.
The same measure for `COC(=O)c1ccccc1SC1CC(=O)N(c2cccc(C)c2)C1=O` (stereo unspecified): -3.77%; for `COC(=O)C1=C(NC(=O)C(C)(C)C)CCS1`: -1.21%.
For `CCS(=O)(=O)Nc1cccc(-c2cc(-c3ccccc3)c3cc(C)ccc3n2)c1`, the inhibition of the nicotinamide effect is 1.36%.
In the case of `O=C1Nc2cc(Cl)c(Cl)cc2N(O)N1c1cc(Cl)cc(Cl)c1` it was 110% (active); in that of `CCC(NC(=O)c1ccccc1NC(=O)c1ccccc1)C(=O)NNC(=O)CSc1nc2ccccc2o1` (stereo unspecified), -3.91%; in that of `COc1cc(NC(=S)NNC(=O)CC(C)C)c(OC)cc1Cl`, 0.62%.
In the case of `O=c1c2ccccc2nc(CSc2nnnn2-c2ccccc2)n1-c1ccccc1` it was -5.7%; in that of `O=C(Cc1cccc2ccccc12)NCCC1=CCCCC1`, 10.1%; in that of `COc1ccc(COC(=O)N/N=C(\C)CC(=O)Nc2ccc(Cl)cc2)cc1`, -3.92%.
`O=C1CC(c2ccccc2)CC(O)=C1C=NCCN1CCOCC1` (stereo unspecified): the inhibition of the nicotinamide effect was 70.8% (active).
On to `COc1ccccc1NC(=O)CCCc1c[nH]c2ccccc12`, for which the inhibition of the nicotinamide effect was -7.92%.
The same measure for `COC(=O)c1ccc(/C=N\n2c(C)nnc2C)cc1`: 27.3% (active); for `CCn1c(NC(=O)c2nn(C)cc2Br)nc2ccccc21`: -7.14%; for `Cc1cc(C)c(NC(=O)c2oc3ccccc3c2COc2ccccc2)c(C)c1`: 0.31%.
In the case of `O=C(CSc1ccccn1)Nc1nc2c(ccc3ccccc32)s1` it was -4.27%; in that of `CCCN1Cc2cccc(C(=O)NCc3ccccc3)c2C1=O`, -14.6%; in that of `CC1CC(C)CN(S(=O)(=O)c2cccc(C(=O)N3C(=O)c4cccc(N)c4C3=O)c2)C1` (stereo unspecified), 86.5% (active).
The same measure for `CCc1cc(-c2n[nH]c(=S)n2CC(C)C)cs1`: 7.5%; for `Cc1csc(NC(=S)Nc2cccc(Cl)c2)n1`: -1.45%; for `O=C(C(Cl)Cl)N1CCN(c2ccccn2)CC1`: 1.15%.
As to `Cc1cc(/C=C2/NC(=O)NC2=O)c(C)n1-c1cccnc1`, the inhibition of the nicotinamide effect was -0.65%.
In the case of `O=C(/C=C/c1ccccc1[N+](=O)[O-])NCC1CCCO1` (stereo unspecified) it was 1.94%; in that of `CC12CN3CC(C)(CN(C1)C3c1ccc(Cl)cc1Cl)C2=O` (stereo unspecified), 30.1% (active).
The same measure for `CN(c1ccccc1)S(=O)(=O)c1cccc(NC(=O)Cc2c(F)cccc2Cl)c1`: 1.53%.
With `C/C(=N/NC(=O)CSc1ccccn1)c1ccc([N+](=O)[O-])cc1`, the inhibition of the nicotinamide effect is 1.62%.
`CN(c1ccccc1)c1nc(N)c([N+](=O)[O-])c(NCc2ccco2)n1`: the inhibition of the nicotinamide effect is 8.11%.
For the compound `CC(NC(=S)Nc1ccc(S(N)(=O)=O)cc1)c1ccc2c(c1)OCO2` (stereo unspecified), the inhibition of the nicotinamide effect is -4.33%.
With `Cn1cccc1/C=C1\SC(=S)N(NC(=O)c2ccc(Cl)cc2)C1=O`, the inhibition of the nicotinamide effect is 3.79%.
The same measure for `Cc1cc(Cl)ccc1OCCCC(=O)NCc1ccncc1`: 1.85%; for `CCN(CC(=O)NCCc1ccccc1)S(=O)(=O)c1ccc(C)cc1`: 5.67%.
In the case of `O=C(Nc1cc(C(F)(F)F)ccc1Cl)C(=O)N1CCCCC1` it was -4.64%; in that of `O=C(NCC1CCCO1)c1ccc2ccccc2n1` (stereo unspecified), -8.01%; in that of `Cc1cc(C)c(NC(=S)N2CCCC2C(=O)O)c(C)c1` (stereo unspecified), -4.99%.
In the case of `CCCN1C(=O)C(Cc2nc3ccccc3c(=O)n2-c2ccccc2)c2cc(C)ccc21` (stereo unspecified) it was 38.7% (active).
As to `COc1ccc(NC(=O)/C(Cl)=C(/Cl)S(=O)Cc2ccc(C)cc2)cn1` (stereo unspecified), the inhibition of the nicotinamide effect was 45.5% (active).
In the case of `COc1ccc(C)cc1NC(=O)C(OC(=O)c1cccc(S(=O)(=O)N(C)c2ccccc2)c1)c1ccccc1` (stereo unspecified) it was -5.56%.
For the compound `O=C1OC(c2ccc(Cl)cc2)=N/C1=C\c1cccnc1`, the inhibition of the nicotinamide effect was 20.7%.
The same measure for `Cc1cc(NS(=O)(=O)c2ccc(NC(=S)NC(=O)c3ccc(F)cc3Cl)cc2)no1`: -5.54%; for `Cc1cc(/C=C(/C#N)C(=O)Nc2ccc(Cl)cc2)c(C)n1-c1cccnc1`: 0.59%.
In the case of `Cc1nccn1CC(=O)N/N=C/c1ccc(O)c(O)c1` it was 0.31%.
The same measure for `O=C(N/N=C/c1ccccn1)C12CC3CC(CC(C3)C1)C2`: 3.48%.
In the case of `COc1ccc(-n2c(=S)[nH]c3sc4c(c3c2=O)CCc2ccccc2-4)cc1`, the inhibition of the nicotinamide effect was 8.03%.
In the case of `Cc1ccc(-c2nnc(SCC(=O)N/N=C/c3cccs3)n2-c2ccc(C)cc2)cc1` it was -1.13%.
The same measure for `O=C(Cc1coc2ccc3ccccc3c12)NCc1cccs1`: -1.99%; for `CC(=O)Nc1ccc(S(=O)(=O)NC2(C(F)(F)F)C(=O)Nc3c2c(=O)[nH]c(=O)n3Cc2ccccc2)cc1` (stereo unspecified): 2.33%.
The same measure for `O=C(O)c1cccc2c1C(=O)N(C1CCCCC1)C2`: 63.7% (active).
Consider `CCOC(=O)c1c(NC(=O)Cn2nc(C(F)(F)F)cc2C)sc2c1CCC2`, for which the inhibition of the nicotinamide effect was -3.99%.
The same measure for `Cc1cc(C(=O)N/N=C/c2cc([N+](=O)[O-])cc(C)c2O)n[nH]1`: -1.48%.
The same measure for `COc1ccc(NS(=O)(=O)c2ccc(NC(=S)NC(=O)/C=C/c3ccc(C)cc3)cc2)nn1`: -1.4%.
In the case of `Cn1c(=O)c(C(=O)Nc2ncccn2)c(O)c2ccccc21` it was -13.7%; in that of `CCOc1ncccc1C(=O)N(C)CC(=O)Nc1ccc(F)cc1`, 0.31%; in that of `N#Cc1ccc(N2Cc3ccccc3/C2=N/C(=O)Nc2ccc(Cl)cc2)cc1`, -2.85%.
Consider `Cc1cc(C(=O)COc2ccccc2[N+](=O)[O-])c(C)n1-c1cccc(S(=O)(=O)N2CCOCC2)c1`, for which the inhibition of the nicotinamide effect is 1.02%.
In the case of `CCn1ncc(CNC(=O)C2(C)CC2(Br)Br)c1C` (stereo unspecified) it was 9.74%.
In the case of `CC(C)(C)OC(=O)N/N=C/c1ccc(C(=O)O)cc1` it was -2.34%.

The record behind these values is PubChem BioAssay AID775 (SRMLSC, 2007).
